Assay results reported in ChEMBL document CHEMBL2346655, “Synthesis and in vitro biological evaluation of 2,6,9-trisubstituted purines targeting multiple cyclin-dependent kinases” (Eur J Med Chem, 2013).
Active and inactive are the calls of the source. The calls are words filed in the database; no cut-off is given here.

Tests used:
[1] = target: T1, Cyclin-dependent kinase 7/ cyclin H (Homo sapiens) (UniProt P51946+P50613); test: Inhibition of CDK7/CyclinH/MAT1-mediated phosphorylation of RNA polymerase 2 at Ser2 in human K562 cells up to 25 uM after 24 hrs by immunoblotting analysis; type: cell-based
Summary of the method: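 Treated cells were lysed in Laemmli buffer and separated by SDS-PAGE, then transferred to nitrocellulose. Blots were probed overnight with phospho-RNA polymerase II (S2) and total RNA polymerase II (clone ARNA-3) antibodies, followed by peroxidase secondaries. Signal was developed by ECL on a CCD camera.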

HCT-116 [2] = test: Induction of apoptosis in human HCT116 cells assessed as caspase-3/7 activation up to 25 uM by fluorescence assay; type: functional, cell-based
Summary of the method: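 After 24 h treatment, cells were lysed on ice for 20 min in pH 7.4 HEPES/KCl/EDTA/EGTA/0.2% CHAPS buffer with protease inhibitors and cleared at 10,000 × g for 30 min at 4 °C. Protein was equalized, then incubated for 1 h with 100 μM Ac-DEVD-AMC in PIPES buffer pH 7.3 containing DTT. Fluorescence was read at 355/460 nm; 100 μM Ac-DEVD-CHO served as the negative control.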

[3] = target: T1, Cyclin-dependent kinase 7/ cyclin H (Homo sapiens); test: Inhibition of CDK7/CyclinH/MAT1-mediated phosphorylation of RNA polymerase 2 at Ser5 in human HCT116 cells up to 25 uM after 24 hrs by immunoblotting analysis; type: cell-based; details: HCT-116
HCT-116 [4] = test: Cell cycle arrest in human HCT116 cells assessed as accumulation at S phase at 5 uM after 24 hrs by propidium iodide staining-based flow cytometric analysis (reference value: 31.6%); type: functional
Summary of the method: (§1)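 Sub-confluent cells treated at several concentrations for 24 h, then pulsed with 10 μM BrdU for 30 min at 37 °C before harvest. Cells were PBS-washed, fixed in 70% ethanol, denatured in 2 M HCl and neutralized. Stained with fluorescein anti-BrdU and propidium iodide; DNA content read by flow cytometry with 488 nm excitation.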

HCT-116 [5] = test: Induction of apoptosis in human HCT116 cells assessed as PARP cleavage up to 5 uM after 24 hrs by immunoblotting analysis; type: functional, cell-based
Summary of the method: (§2)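 Cells were treated for 24 h, harvested directly into Laemmli sample buffer, and run on SDS-PAGE. Proteins were blotted to nitrocellulose, blocked, probed overnight with primary antibodies, then with peroxidase-linked secondaries. Bands were detected by ECL with a CCD camera. PCNA and tubulin served as loading references.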

K562 [6] = test: Induction of apoptosis in human K562 cells assessed as decrease in MCL1 level after 24 hrs by immunoblotting analysis; type: functional, cell-based; summary of the method: as §2
[7] = target: Cyclin-dependent kinase 7/ cyclin H (Homo sapiens, UniProt P50613); test: Inhibition of CDK7/CyclinH/MAT1 (unknown origin) using (YSPTSPS)2KK as substrate; type: protein-complex assay
Cyclin-dependent kinase 7/ cyclin H, sequence (P51946 whole entry): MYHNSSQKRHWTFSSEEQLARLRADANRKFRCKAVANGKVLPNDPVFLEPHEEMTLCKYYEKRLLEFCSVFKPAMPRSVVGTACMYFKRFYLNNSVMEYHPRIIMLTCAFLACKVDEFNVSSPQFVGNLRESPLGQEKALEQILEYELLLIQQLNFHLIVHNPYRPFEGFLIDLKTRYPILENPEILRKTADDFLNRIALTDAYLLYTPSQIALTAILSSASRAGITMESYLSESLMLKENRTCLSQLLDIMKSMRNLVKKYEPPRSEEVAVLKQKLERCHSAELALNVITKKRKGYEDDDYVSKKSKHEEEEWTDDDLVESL
Cyclin-dependent kinase 7/ cyclin H, sequence (P50613 whole entry): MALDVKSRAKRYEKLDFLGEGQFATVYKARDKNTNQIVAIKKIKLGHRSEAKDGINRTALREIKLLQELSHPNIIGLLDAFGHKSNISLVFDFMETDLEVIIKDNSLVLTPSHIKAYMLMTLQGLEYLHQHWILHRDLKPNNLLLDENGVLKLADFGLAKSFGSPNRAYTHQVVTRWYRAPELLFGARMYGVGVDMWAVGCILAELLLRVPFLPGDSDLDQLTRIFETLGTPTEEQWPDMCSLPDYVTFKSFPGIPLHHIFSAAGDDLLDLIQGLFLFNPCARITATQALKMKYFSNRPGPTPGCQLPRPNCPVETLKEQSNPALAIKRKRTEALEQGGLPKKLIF
Summary of the method: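 Buffer was 60 mM HEPES-NaOH pH 7.5, 3 mM MgCl2, 3 mM MnCl2, vanadate, DTT and PEG. Reactions were stopped with H3PO4 and spotted on P-81 paper, which was then washed. Radioactivity was imaged; IC50 taken from dose–response curves.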

HCT-116 [8] = test: Induction of apoptosis in human HCT116 cells assessed as change in BCL2 level up to 5 uM after 24 hrs by immunoblotting analysis; type: functional, cell-based; summary of the method: as §2
[9] = target: T2, CDK9/cyclin T1 (Homo sapiens) (UniProt O60563+P50750); test: Inhibition of CDK9/CyclinT1 in human HCT116 cells assessed as increase in p21 expression at 1 to 5 uM after 24 hrs by immunoblotting analysis; type: cell-based; details: HCT-116
Summary of the method: (§3)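 Immunoblot: cells lysed by harvesting in Laemmli sample buffer, proteins run on SDS-PAGE, electroblotted to nitrocellulose, blocked, primary antibodies overnight, peroxidase-conjugated secondaries, ECL detection by CCD camera. Antibodies included anti-phospho RNA polymerase II (S2), anti-RNA polymerase II (ARNA-3), anti-p53 (DO-1), anti-p21waf1 (118), anti-PCNA.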

K562 [10] = test: Cell cycle arrest in human K562 cells assessed as accumulation at S phase at 0.2 uM after 24 hrs by propidium iodide staining-based flow cytometric analysis (reference value: 38.8%); type: functional; summary of the method: as §1
K562 [11] = test: Cell cycle arrest in human K562 cells assessed as accumulation at subG1 phase at 1 uM after 24 hrs by propidium iodide staining-based flow cytometric analysis (reference value: 2.4%); type: functional; summary of the method: as §1
[12] = target: Cyclin-dependent kinase 2/cyclin E1 (Homo sapiens, UniProt P24941); test: Inhibition of CDK2/Cyclin E (unknown origin) expressed in Sf9 cells using histone H1 as substrate
[13] = target: T2, CDK9/cyclin T1 (Homo sapiens); test: Inhibition of CDK9/CyclinT1-mediated phosphorylation of RNA polymerase 2 at Ser2 in human HCT116 cells up to 25 uM after 24 hrs by immunoblotting analysis; type: cell-based; details: HCT-116; summary of the method: as §3
[14] = target: Cyclin-dependent kinase 5/CDK5 activator 1 (Homo sapiens, UniProt Q00535); test: Inhibition of CDK5/P35 (unknown origin) using histone H1 as substrate; type: protein-complex assay
Cyclin-dependent kinase 5/CDK5 activator 1, sequence (Q00535 whole entry): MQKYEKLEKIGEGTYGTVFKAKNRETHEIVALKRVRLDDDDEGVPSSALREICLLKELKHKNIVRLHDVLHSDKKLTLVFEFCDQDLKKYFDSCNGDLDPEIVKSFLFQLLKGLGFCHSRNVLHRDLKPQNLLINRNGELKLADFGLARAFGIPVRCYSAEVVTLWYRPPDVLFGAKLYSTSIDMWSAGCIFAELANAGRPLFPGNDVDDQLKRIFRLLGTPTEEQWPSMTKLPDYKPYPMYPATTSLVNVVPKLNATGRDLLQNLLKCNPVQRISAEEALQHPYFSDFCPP
Cyclin-dependent kinase 5/CDK5 activator 1, sequence (Q15078 whole entry, further chain): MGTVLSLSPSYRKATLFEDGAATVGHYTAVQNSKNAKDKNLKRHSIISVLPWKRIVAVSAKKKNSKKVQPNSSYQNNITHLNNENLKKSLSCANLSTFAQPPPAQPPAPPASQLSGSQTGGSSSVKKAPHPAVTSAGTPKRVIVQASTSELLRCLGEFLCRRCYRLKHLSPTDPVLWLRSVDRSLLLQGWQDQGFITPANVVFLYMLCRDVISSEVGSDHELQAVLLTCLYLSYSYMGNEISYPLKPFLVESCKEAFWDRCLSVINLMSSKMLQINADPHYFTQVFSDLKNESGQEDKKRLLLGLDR

## CC[C@@H](Nc1nc(NCc2cc(Cl)ccc2O)c2ncn(C(C)C)c2n1)C(C)O (mixture of isomers)
[1]
  inhibition: Active
HCT-116 [2]
  Activity: Active
[3]
  inhibition: Active
HCT-116 [4]
  Activity: 33.7%
HCT-116 [5]
  Activity: Active
K562 [6]
  Activity: Dose-dependent effect
[7]
  IC50: 97 nM
HCT-116 [8]
  Activity: inactive
[9]
  inhibition: Active
K562 [10]
  Activity: 38.5%
K562 [11]
  Activity: 3.3%
[12]
  IC50: 13.1 nM
[13]
  inhibition: Active
[14]
  IC50: 71 nM
